Several values for one entry are separate records, joined by “and”; a condition that tells them apart may be missing. Equal values may be shown once.

Assay [1] deals with T1, Nociceptin receptor (Homo sapiens, UniProt P41146). Nature of the assay: Binding affinity for opioid receptor like type, human Opioid receptor like 1 expressed in membrane homogenates of COS-1 or CHO cells. The class given is cell-based.
Assay [2] concerns the target Delta-type opioid receptor (Homo sapiens, UniProt P41143). Nature of the assay: Binding affinity for opioid receptor type, human Opioid receptor delta 1 expressed in membrane homogenates of COS-1 or CHO cells. The class given is cell-based.
In assay [3] the target is T2, Mu-type opioid receptor (Homo sapiens, UniProt P35372). The experiment in a line: Binding affinity for opioid receptor type, human Opioid receptor mu 1 expressed in membrane homogenates of COS-1 or CHO cells. The format is cell-based.
T2 sequence (P35372 whole entry): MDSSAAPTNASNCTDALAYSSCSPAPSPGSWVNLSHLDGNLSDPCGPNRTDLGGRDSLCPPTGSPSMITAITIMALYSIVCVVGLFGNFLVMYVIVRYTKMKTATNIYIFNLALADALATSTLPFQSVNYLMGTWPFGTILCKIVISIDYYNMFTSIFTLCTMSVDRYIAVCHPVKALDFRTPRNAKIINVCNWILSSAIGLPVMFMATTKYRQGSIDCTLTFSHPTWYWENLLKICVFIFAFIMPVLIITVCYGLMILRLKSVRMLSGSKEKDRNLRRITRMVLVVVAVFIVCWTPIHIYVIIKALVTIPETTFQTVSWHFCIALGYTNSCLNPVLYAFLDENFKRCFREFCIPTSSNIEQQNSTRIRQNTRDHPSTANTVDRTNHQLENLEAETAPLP
Assay [4] has as its target T3, Kappa-type opioid receptor (Homo sapiens, UniProt P41145). Nature of the assay: Stimulation of [35S]GTP-gamma-S, binding using COS-human Opioid receptor kappa 1 membranes. The class given is functional. The gist of the method: (§1)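 Agonist-stimulated [35S]GTPγS binding to 5 μg membranes from COS cells transiently expressing human KOR or MOR. Incubation was 1 h at 30 °C with 0.2 nM [35S]GTPγS, GDP and increasing ligand concentrations, giving concentration–response data. Mean ± SEM of at least two separate experiments, each in triplicate.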

Assay [5] concerns the target T3, Kappa-type opioid receptor. The experiment in a line: Binding affinity for opioid receptor type, human Opioid receptor kappa 1 expressed in membrane homogenates of COS-1 or CHO cells. The format is cell-based.
In assay [6] the target is T2, Mu-type opioid receptor. The experiment in a line: Stimulation of [35S]GTP-gamma-S, binding using COS-human Opioid receptor mu 1 membranes. The class given is functional. The gist of the method:
as §1

For assay [7], the target named is T3, Kappa-type opioid receptor. The experiment in a line: Maximal activation of [35S]GTP-gamma-S, binding using COS-human Opioid receptor kappa 1 membranes. The class given is functional. The gist of the method:
(§2)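 Membranes (5 μg) from COS cells transiently transfected with human KOR or MOR, incubated 1 h at 30 °C with 0.2 nM [35S]GTPγS, GDP and increasing ligand concentrations. Maximal activation is given as percentage of basal [35S]GTPγS binding. Mean ± SEM of at least two separate experiments, each in triplicate.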
(GTPγS is a poorly hydrolysed GTP analogue; its binding reports G protein activation.)

Assay [8] deals with T2, Mu-type opioid receptor. The experiment in a line: Maximal activation of [35S]GTP-gamma-S, binding using COS-human Opioid receptor mu 1 membranes. The class given is functional. The essentials:
as §2

Assay [9] has as its target T1, Nociceptin receptor.

Sequence of Delta-type opioid receptor (P41143 whole entry): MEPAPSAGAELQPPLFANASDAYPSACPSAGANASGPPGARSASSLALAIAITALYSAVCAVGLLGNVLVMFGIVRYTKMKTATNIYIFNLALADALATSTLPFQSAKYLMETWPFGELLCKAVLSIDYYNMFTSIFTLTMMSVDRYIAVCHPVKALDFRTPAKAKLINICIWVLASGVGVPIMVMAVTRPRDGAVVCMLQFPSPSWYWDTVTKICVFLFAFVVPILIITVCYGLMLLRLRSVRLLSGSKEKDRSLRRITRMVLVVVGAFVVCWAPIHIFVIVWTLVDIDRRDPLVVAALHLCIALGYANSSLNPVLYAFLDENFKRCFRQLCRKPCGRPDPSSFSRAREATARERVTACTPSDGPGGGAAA
T3 sequence (P41145 whole entry): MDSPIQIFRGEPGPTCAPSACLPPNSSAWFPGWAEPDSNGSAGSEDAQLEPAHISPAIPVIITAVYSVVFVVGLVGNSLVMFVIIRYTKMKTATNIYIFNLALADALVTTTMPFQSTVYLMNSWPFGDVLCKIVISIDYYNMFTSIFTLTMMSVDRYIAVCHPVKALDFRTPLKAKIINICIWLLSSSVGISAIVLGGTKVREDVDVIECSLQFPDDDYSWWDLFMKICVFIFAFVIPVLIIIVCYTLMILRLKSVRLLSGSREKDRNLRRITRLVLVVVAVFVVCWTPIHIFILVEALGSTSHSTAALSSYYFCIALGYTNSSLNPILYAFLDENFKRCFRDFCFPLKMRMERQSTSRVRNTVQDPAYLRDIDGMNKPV
T1 sequence (P41146 whole entry): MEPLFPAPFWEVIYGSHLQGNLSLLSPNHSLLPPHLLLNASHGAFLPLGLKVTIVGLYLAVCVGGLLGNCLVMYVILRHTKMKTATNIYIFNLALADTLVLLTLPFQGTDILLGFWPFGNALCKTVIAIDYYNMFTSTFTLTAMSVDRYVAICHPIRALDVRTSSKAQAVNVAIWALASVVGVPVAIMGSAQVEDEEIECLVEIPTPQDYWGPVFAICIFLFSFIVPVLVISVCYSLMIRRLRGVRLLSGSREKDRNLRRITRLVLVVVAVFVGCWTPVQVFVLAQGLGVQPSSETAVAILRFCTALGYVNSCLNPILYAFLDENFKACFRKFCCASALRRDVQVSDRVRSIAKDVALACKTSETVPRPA

By Ki is commonly meant the equilibrium dissociation constant of an inhibitor or competing ligand from its target. Lower therefore signals a stronger hold on the target. For orientation: EC50 means the concentration giving half of the maximal effect. A low value points to higher potency in that assay. Turning to `CC(=O)N[C@@H](CCCN=C(N)N)C(=O)NC(CC1CCCCC1)C(=O)NC1CC[C@H]2CCC[C@@H](C(=O)N[C@H](CCCN=C(N)N)C(=O)NC(Cc3ccc(Cl)cc3)C(N)=O)N2C1=O` (stereo in doubt), the inhibition constant (Ki) is 35 nM at Nociceptin receptor [1], 7050 nM in assay [2], 496 nM on Mu-type opioid receptor [3] and 441 nM in [5]. Moreover, the EC50 in [4] is greater than 1000 nM; at Mu-type opioid receptor [6], 2800 nM. The Activity in assay [7] stood at 117%; at Mu-type opioid receptor [8] it was 141%.
For `CC(=O)N[C@@H](CCCN=C(N)N)C(=O)NC(CC1CCCCC1)C(=O)N[C@H]1CC[C@@H]2SC[C@H](C(=O)N[C@H](CCCN=C(N)N)C(=O)NC(Cc3ccc(Cl)cc3)C(N)=O)N2C1=O` (stereo in doubt), the Ki at Nociceptin receptor [1] (cos-1) is 34 nM; in [2] (cos-1) it was 222 nM; at Mu-type opioid receptor [3] (cos-1), 53 nM; in assay [5] (cos-1), 78 nM. Moreover, the Ke at Nociceptin receptor [9] turned out to be 40 nM.
As for `CC(=O)N[C@@H](CCCN=C(N)N)C(=O)N[C@H](CC1CCCCC1)C(=O)N[C@H]1C[C@H]2CCC[C@@H](C(=O)N[C@H](CCCN=C(N)N)C(=O)N[C@H](Cc3ccc(Cl)cc3)C(N)=O)N2C1=O`, the Ki at Nociceptin receptor [1] (cos-1) was found to be 2130 nM; in [2] (cos-1), 10900 nM; on Mu-type opioid receptor [3] (cos-1) it was 2700 nM; in [5] (cos-1), 1080 nM.
For `CC(=O)N[C@@H](CCCN=C(N)N)C(=O)N[C@H](CC1CCCCC1)C(=O)N[C@@H](Cc1ccccc1)C(=O)N1[C@H](C(=O)N[C@H](CCCN=C(N)N)C(=O)N[C@H](Cc2ccc(Cl)cc2)C(N)=O)CC[C@@H]1C(C)(C)C`, the Ki amounted to 1700 nM on Nociceptin receptor [1], 2340 nM in assay [2], 368 nM on Mu-type opioid receptor [3] and 282 nM in assay [5].
As for `CC(=O)N[C@@H](CCCN=C(N)N)C(=O)NC(CC1CCCCC1)C(=O)N[C@H]1CC[C@H]2SC[C@@H](C(=O)N[C@H](CCCN=C(N)N)C(=O)NC(Cc3ccc(Cl)cc3)C(N)=O)N2C1=O` (stereo in doubt), the Activity was 122% and 120% in assay [7]; 207% on Mu-type opioid receptor [8]. On Nociceptin receptor [9], this compound yielded a Ke of 400 nM.
For `CC(=O)N[C@@H](CCCNC(=N)N)C(=O)N[C@H](CC1CCCCC1)C(=O)N[C@H]1CC[C@H]2CC[C@@H](C(=O)N[C@H](CCCNC(=N)N)C(=O)N[C@H](Cc3ccc(Cl)cc3)C(N)=O)N2C1=O`, the Ki at Nociceptin receptor [1] (cos-1) was found to be 44 nM; in assay [2] (cos-1) it was 5200 nM; at Mu-type opioid receptor [3] (cos-1), 75 nM; in assay [5] (cos-1), 190 nM. Moreover, the figures for the EC50 (in assay [4]; on Mu-type opioid receptor [6]) were greater than 1000 nM and 1400 nM, respectively.

(Values after ChEMBL document CHEMBL1135663, “Probing opioid receptor interactions with azacycloalkane amino acids. Synthesis of a potent and selective ORL1 antagonist” (J Med Chem, 2002).)
